Data: article PMC3746791 (International Journal of Nanomedicine, 2013)

Columns and labels:
[1] = test system: HepG2 cells; assay type: cell-based, human; details: 2 hours, DOX equivalent 30 μg/mL
Method in brief: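 HepG2 cells in DMEM/10% FBS, 37°C, […], exposed 2 h at 37°C to free or liposomal drug at 30 μg/mL DOX equivalent. Confocal: 7 × 10^4 cells/well on cover glass, 50% confluence, PBS-washed, paraformaldehyde-fixed, Triton-permeabilised, DAPI-stained, ex/em 488/560 nm. Flow: 80% confluence, ex 488/em 575 nm, drug-free cells as reference, n = 3. Competition: 100 mM Gal stock added before liposomes.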

[2] = Pharmacokinetic studies in rats; assay type: in vivo, Sprague Dawley rats; details: at 4 hours postinjection, DOX equivalent dose 10 mg/kg
Method in brief: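 Sprague Dawley rats, 5 per group, given 10 mg/kg DOX equivalent. Jugular blood drawn 10 min to 8 h, plasma spun off immediately. Salicylic acid internal standard added, then perchloric acid precipitation. Supernatant run on C18 HPLC in NH4H2PO4 (0.01 mol/L)-acetonitrile-acetic acid (76:24:0.4) at 1.0 mL/min, 233 nm, 40°C. Two-compartment pharmacokinetic modelling.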

[3] = In vivo biodistribution study; design: species or system Kunming mice; details: mice, intravenous, DOX equivalent 5 mg/kg; heart, spleen, lung, kidney

COc1cccc2c1C(=O)c1c(O)c3c(c(O)c1C2=O)C[C@@](O)(C(=O)CO)C[C@@H]3O[C@H]1C[C@H](N)[C@H](O)[C@H](C)O1 [Free DOX, doxorubicin]
Cellular uptake of DOX (fluorescence) [1]: most intense intracellular fluorescence
Plasma concentration of DOX [2]: 180 ng/mL
DOX fluorescence in other organs [3]: fluorescence was also observed in the heart, spleen, and kidney
